Experimental data published in ChEMBL document CHEMBL4033788, “Novel Ligustrazine-Based Analogs of Piperlongumine Potently Suppress Proliferation and Metastasis of Colorectal Cancer Cells in Vitro and in Vivo” (J Med Chem, 2018).
In brackets after ≈: the same amount, converted by molar mass. Activity calls are given as the source filed them. The calls are words filed in the database; no cut-off is given here.

Key:
HCT-116 [1] = assay: Cytotoxicity against human HCT116 cells at 2 to 50 nM after 24 to 48 hrs in presence of TGF-beta1 by MTT assay; assay type: cell-based; conditions: hct-116, 0.05 µM
In short: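 HCT-116 cells exposed to TGF-β1 (10 ng/mL) alone or combined with test agent at 2, 10 or 50 nM for 24, 48 or 72 h. Viability read by MTT (formazan in DMSO, 570 nm).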

[2] = Stability of compound in intestinal fluid at pH 6.8 at 1 uM after 4 hrs by LC-MS/MS analysis
HCT-116 [3] = assay: Antitumor activity against human HCT116 cells xenografted in BALB/c nude mouse assessed as tumor growth inhibition at 5 mg/kg, ip administered daily for 21 consecutive days relative to control; assay type: functional; conditions: HCT-116, ip, read-out: TGI
In short: (§1)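 Male BALB/c nude mice, 3–5 weeks old, inoculated subcutaneously with 1 × 10^7 HCT-116 cells. At about 75 mm³ tumor volume, randomized (n = 8/group) and dosed intraperitoneally daily. Volume by caliper as d² × D/2. At the end, tumors excised and weighed; inhibition = (Wcontrol − Wtreated)/Wcontrol × 100%.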

[4] = Solubility of compound in phosphate buffer at pH 7.4 after 8 hrs by HPLC analysis; assay type: physicochemical
In short: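 Compound was shaken in 50 mM phosphate buffer (pH 7.4) at 20 °C, centrifuged, and the supernatant analysed by HPLC. Conditions were a C18 column, acetonitrile–water 60/40 (v/v) at 1.0 mL/min, with detection at 254 nm. Run in triplicate.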

U-87 MG = assay: Antiproliferative activity against human U87MG cells after 72 hrs by MTT assay; assay type: functional, cell-based, U-87MG ATCC
In short: (§2)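 Cells grown in RPMI 1640 with 10% FBS in 96-well plates overnight, then exposed to test agents in triplicate for 72 h. MTT (5 mg/mL stock) added for the last 4 h, formazan dissolved in DMSO, absorbance read at 570 nm. Inhibition = (1 − OD treated/OD control) × 100%.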

HCT-116 [5] = assay: Antiproliferative activity against human HCT116 cells after 72 hrs by MTT assay; assay type: functional, cell-based; conditions: HCT-116, 72 h; in short: as §2
K562 = assay: Antiproliferative activity against human K562 cells after 72 hrs by MTT assay; assay type: functional, cell-based; conditions: K562, 72 h; in short: as §2
HT-29 = assay: Antiproliferative activity against human HT-29 cells after 72 hrs by MTT assay; assay type: functional, cell-based; conditions: HT-29, 72 h; in short: as §2
SW-620 = assay: Antiproliferative activity against human SW620 cells after 72 hrs by MTT assay; assay type: functional, cell-based; conditions: SW-620, 72 h; in short: as §2
HCT-8 = assay: Antiproliferative activity against human HCT8 cells after 72 hrs by MTT assay; assay type: functional, cell-based; conditions: HCT-8, 72 h; in short: as §2
[6] = Antiproliferative activity against human CCD-841 cells after 72 hrs by MTT assay; assay type: cell-based; conditions: CCD-841, 72 h; in short: as §2
[7] = Half life in Sprague-Dawley rat at 20 mg/kg, iv after 4 hrs by LC-MS/MS analysis; assay type: ADME, organism-based; conditions: in vivo
HCT-116 [8] = assay: Induction of ROS accumulation in human HCT116 cells at 10 uM after 3 hrs by DCFH-DA staining-based fluorescence microscopic analysis; assay type: functional, cell-based
In short: (§3)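 HCT-116 or CCD-841 cells treated at 10 μM for 3 h, stained with DCFH-DA, and imaged by fluorescence microscopy for green-fluorescent cells.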

[9] = Induction of ROS accumulation in human CCD-841 cells at 10 uM after 3 hrs by DCFH-DA staining-based fluorescence microscopic analysis; assay type: cell-based; conditions: ccd-841, 3 h; in short: as §3
HCT-116 [10] = assay: Antiproliferative activity against human HCT116 cells at […] pretreated with GSH for 1 hr measured after 72 hrs by MTT assay relative to control; assay type: functional
[11] = Acute toxicity in ICR mouse assessed as survival rate at 300 mg/kg, ip administered for 14 days relative to control; assay type: organism-based; conditions: in vivo
[12] = Acute toxicity in ICR mouse assessed as survival rate at 200 mg/kg, ip administered for 14 days relative to control; assay type: organism-based; conditions: in vivo
[13] = Acute toxicity in ICR mouse assessed as survival rate at 100 mg/kg, ip administered for 14 days relative to control; assay type: organism-based; conditions: in vivo
Mus musculus = assay: Toxicity in BALB/c nude mouse xenografted with human HCT116 cells assessed as loss of body weight at 4 mg/kg, ip administered thrice a week for 6 consecutive weeks; assay type: organism-based; conditions: in vivo
In short: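 Lung metastasis model: HCT-116 cells in serum-free medium injected into tail vein of BALB/c nude mice, then randomized and given vehicle or compound ip (1, 2 or 4 mg/kg) three times a week. Body weight recorded weekly, survival monitored (n = 6); mice sacrificed after 40 days and lungs examined by H&E histology.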

HCT-116 [14] = assay: Antitumor activity against human HCT116 cells xenografted in BALB/c nude mouse assessed as reduction in tumor volume at 2.5 to 5 mg/kg, ip administered daily for 21 consecutive days; assay type: functional, organism-based; in short: as §1
HCT-116 [15] = assay: Antiinvasive activity in human HCT116 cells assessed as inhibition of TGF-beta1-induced cell invasion at 50 nM after 48 hrs by crystal violet staining-based assay; assay type: functional
In short: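 Transwell invasion. HCT-116 cells (2.5 × 10^5/well) seeded on matrigel-coated chambers, with TGF-β1 (10 ng/mL) and test agents (2, 10, 50 nM) in the lower chamber for 48 h. Invaded cells stained with crystal violet and counted. Three independent experiments.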

[16] = biological target: RAC-alpha serine/threonine-protein kinase (Homo sapiens) (UniProt P31749); assay: Inhibition of TGF-beta1-induced AKT phosphorylation in human HCT116 cells at 50 nM after 48 hrs by Western blot analysis; assay type: cell-based
RAC-alpha serine/threonine-protein kinase (Homo sapiens), sequence (P31749 whole entry): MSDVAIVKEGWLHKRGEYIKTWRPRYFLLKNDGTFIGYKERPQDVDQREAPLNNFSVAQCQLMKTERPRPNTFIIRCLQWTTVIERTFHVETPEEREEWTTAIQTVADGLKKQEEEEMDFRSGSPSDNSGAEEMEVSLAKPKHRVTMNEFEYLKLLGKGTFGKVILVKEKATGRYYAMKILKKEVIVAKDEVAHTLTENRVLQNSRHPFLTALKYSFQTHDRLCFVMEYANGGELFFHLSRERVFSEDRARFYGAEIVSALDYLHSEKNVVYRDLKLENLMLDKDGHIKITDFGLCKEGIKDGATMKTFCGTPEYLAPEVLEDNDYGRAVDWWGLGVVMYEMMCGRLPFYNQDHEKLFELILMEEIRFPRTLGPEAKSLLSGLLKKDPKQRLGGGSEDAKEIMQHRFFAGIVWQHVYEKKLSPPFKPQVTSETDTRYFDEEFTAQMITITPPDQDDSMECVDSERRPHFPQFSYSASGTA
In short: (§4)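 HCT-116 cells treated with or without TGF-β1 (10 ng/mL) for 48 h, with or without test agent. Lysates (20 μg/lane) run on 7.5% SDS-PAGE and transferred to PVDF. Probed for p-Akt (Ser473), Akt, p-GSK-3β (S9), GSK-3β, E-cadherin, MMP-9 and β-actin, detected by ECL. Densitometry relative to β-actin or total protein. Three independent experiments.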

[17] = biological target: Glycogen synthase kinase-3 beta (Homo sapiens) (UniProt P49841); assay: Inhibition of TGF-beta1-induced GSK-3beta phosphorylation in human HCT116 cells at 50 nM after 48 hrs by Western blot analysis; assay type: cell-based; in short: as §4
Glycogen synthase kinase-3 beta (Homo sapiens), sequence (P49841 whole entry, looked up): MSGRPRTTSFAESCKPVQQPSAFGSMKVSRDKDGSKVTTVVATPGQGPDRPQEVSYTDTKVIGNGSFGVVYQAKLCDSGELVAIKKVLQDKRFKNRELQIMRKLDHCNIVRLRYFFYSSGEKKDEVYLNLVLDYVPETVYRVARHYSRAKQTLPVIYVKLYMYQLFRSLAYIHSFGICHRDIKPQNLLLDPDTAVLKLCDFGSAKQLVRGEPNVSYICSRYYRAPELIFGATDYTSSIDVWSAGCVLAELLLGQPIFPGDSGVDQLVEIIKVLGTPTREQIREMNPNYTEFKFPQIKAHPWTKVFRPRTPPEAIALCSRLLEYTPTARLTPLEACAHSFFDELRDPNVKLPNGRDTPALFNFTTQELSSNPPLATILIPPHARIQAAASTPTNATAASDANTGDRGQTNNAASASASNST

## Cc1nc(C)c(/C=C/C(=O)N2CCC=C(Cl)C2=O)nc1C
HCT-116 [1]
  Activity: Non-Toxic
[2]
  Stability: Stable
HCT-116 [3]
  inhibition in vivo at 5 mg/kg: 71.4%
[4]
  solubility at 8 h: 74.6 µg/mL (≈ 244 µM)
U-87 MG
  IC50: 3.43 µM
HCT-116 [5]
  IC50: 0.3 µM
K562
  IC50: 0.25 µM
HT-29
  IC50: 0.54 µM
SW-620
  IC50: 0.87 µM
HCT-8
  IC50: 1.21 µM
[6]
  IC50: 51.6 µM
[7]
  half-life: 2.17 h
HCT-116 [8]
  Activity: Active
[9]
  Activity: Toxic
HCT-116 [10]
  inhibition at […]: 36.1%
[11]
  survival at 336 h: 10%
[12]
  survival at 336 h: 30%
[13]
  survival at 336 h: 80%
Mus musculus
  Activity: Non-Toxic
HCT-116 [14]
  Activity: Active

## COc1cc(/C=C/C(=O)N2CCC=CC2=O)cc(OC)c1OC [PIPLARTINE]
HCT-116 [1]
  Activity: Non-Toxic
HCT-116 [3]
  inhibition in vivo at 5 mg/kg: 60.6%
[4]
  solubility at 8 h: 0.32 µg/mL (≈ 1.01 µM)
U-87 MG
  IC50: 17.3 µM
HCT-116 [5]
  IC50: 8.13 µM
K562
  IC50: 5.05 µM
HT-29
  IC50: 2.65 µM
SW-620
  IC50: 4.62 µM
HCT-8
  IC50: 4.1 µM
[6]
  IC50: 44.3 µM
[7]
  half-life: 2.87 h
HCT-116 [8]
  Activity: Active
[9]
  Activity: Toxic
HCT-116 [15]
  Activity: Active
Mus musculus
  Activity: Non-Toxic
[16]
  inhibition: Active
[17]
  inhibition: Active
